What all share (assay type): functional, cell-based
The test system of test [1] is MCF7. In words: Cytotoxicity against human MCF7 cells after 72 hrs by CellTitre-Glo luminescent cell viability assay. Particulars: MCF7, 72 h.
The test system of test [2] is Huh-7. In words: Cytotoxicity against human HuH7 cells after 72 hrs by CellTitre-Glo luminescent cell viability assay. The conditions noted are these: Huh-7, 72 h.
Test [3] deals with Jurkat. In words: Cytotoxicity against human Jurkat cells after 72 hrs by CellTitre-Glo luminescent cell viability assay. The method, boiled down: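 Jurkat grown in RPMI-1640 with 10% FBS and penicillin/streptomycin at 37 °C, 5% CO2. Cells seeded at 1000 per well, then given serially diluted compounds, with staurosporine as the positive control. Incubated 72 h in the dark, away from bright light. Viability read by CellTiter-Glo luminescence. IC50 obtained by regression of % viable cells against log concentration, 10 concentrations, triplicate experiments.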

Test [4] in a line: Cytotoxicity against human KE-97 cells after 72 hrs by CellTitre-Glo luminescent cell viability assay. Particulars: KE-97, 72 h.
Test [5] can be described thus: Cytotoxicity against human BGC823 cells after 72 hrs by CellTitre-Glo luminescent cell viability assay. The conditions noted are these: BGC-823, 72 h.

Each structure is given as a SMILES string. A value given as a limit tells only on which side of the number the result lay.

In general, IC50 refers to the concentration at which inhibition is half-maximal. Read a low IC50 as greater potency. As to `CC1(C)CC[C@@]2(CC[C@]3(C)C(=CC[C@@H]4[C@@]5(C)C[C@@H](O)[C@H](O)[C@@](C)(COC(=O)/C=C\c6ccc(O)cc6)[C@@H]5CC[C@]43C)[C@H]2O)C1` (relative stereo), the IC50 in test [1], in test [2], in test [3], in test [4] and in test [5] was above 10 µM each time.

Turning to `CC1(C)CC[C@@]2(CC[C@]3(C)C(=CC[C@@H]4[C@@]5(C)C[C@@H](O)[C@H](OC(=O)/C=C/c6ccc(O)c(O)c6)[C@@](C)(CO)[C@@H]5CC[C@]43C)[C@H]2O)C1` (relative stereo), the IC50 in test [1] is 4.6 µM; in test [2] it was 1.9 µM; in test [3] it was 3.9 µM; in test [4], 3 µM; in test [5] it was 7.5 µM.

As for `COc1cc(/C=C\C(=O)O[C@H]2[C@H](O)C[C@@]3(C)[C@@H](CC[C@]4(C)[C@@H]3CC=C3[C@@H](O)[C@@]5(CCC(C)(C)C5)CC[C@]34C)[C@]2(C)CO)ccc1O`, the concentration for half-maximal inhibition (IC50) in test [1], in test [2], in test [3], in test [4] and in test [5] was above 10 µM in each case.

`COc1cc(/C=C/C(=O)OC[C@@]2(C)[C@@H]3CC[C@]4(C)[C@H](CC=C5[C@@H](O)[C@]6(CCC(C)(C)C6)CC[C@]54C)[C@@]3(C)C[C@@H](O)[C@@H]2O)ccc1O`: the IC50 in test [1], in test [2], in test [3], in test [4] and in test [5] was above 10 µM each time.

The molecule `CN[C@@H]1C[C@H]2O[C@@](C)([C@@H]1OC)n1c3ccccc3c3c4c(c5c6ccccc6n2c5c31)C(=O)NC4` [STAUROSPORINE] yielded an IC50 in test [3] of 0.14 µM.

With `CC1(C)CC[C@]2(CC[C@]3(C)C(=CC[C@@H]4[C@@]5(C)C[C@@H](O)[C@H](OC(=O)/C=C\c6ccc(O)cc6)[C@@](C)(CO)[C@@H]5CC[C@]43C)[C@H]2O)C1`, the IC50 in test [1], in test [2], in test [3], in test [4] and in test [5] was above 10 µM in each case.

Regarding `CC1(C)CC[C@]2(CC[C@]3(C)C(=CC[C@@H]4[C@@]5(C)C[C@@H](O)[C@H](O)[C@@](C)(CO)[C@@H]5CC[C@]43C)[C@H]2O)C1`, the IC50 in test [1] is 8.5 µM; in test [2] it was above 10 µM; in test [3], above 10 µM; in test [4], above 10 µM; in test [5], above 10 µM.

With `CC1(C)CC[C@]2(CC[C@]3(C)C(=CC[C@@H]4[C@@]5(C)C[C@@H](O)[C@H](OC(=O)/C=C/c6ccc(O)cc6)[C@@](C)(CO)[C@@H]5CC[C@]43C)[C@H]2O)C1`, the half-maximal inhibitory concentration (IC50) in test [1], in test [2], in test [3], in test [4] and in test [5] was above 10 µM each time.

On to `CC1(C)CC[C@@]2(CC[C@]3(C)C(=CC[C@@H]4[C@@]5(C)C[C@@H](O)[C@H](O)[C@@](C)(COC(=O)/C=C/c6ccc(O)cc6)[C@@H]5CC[C@]43C)[C@H]2O)C1`, for which the IC50 in test [1], in test [2], in test [3], in test [4] and in test [5] was above 10 µM each time.

As to `COc1cc(/C=C/C(=O)O[C@H]2[C@H](O)C[C@@]3(C)[C@@H](CC[C@]4(C)[C@@H]3CC=C3[C@@H](O)[C@@]5(CCC(C)(C)C5)CC[C@]34C)[C@]2(C)CO)ccc1O`, the 50% inhibitory concentration (IC50) in test [1], in test [2], in test [3], in test [4] and in test [5] was above 10 µM each time.

In the case of `CC1(C)CC[C@@]2(CC[C@]3(C)C(=CC[C@@H]4[C@@]5(C)C[C@@H](O)[C@H](O)[C@@](C)(COC(=O)/C=C/c6ccc(O)c(O)c6)[C@@H]5CC[C@]43C)[C@H]2O)C1` (relative stereo), the IC50 is 4.3 µM in test [1]; 9.7 µM in test [2]; 9.7 µM in test [3]; above 10 µM in test [4]; above 10 µM in test [5].

For `COc1cc(/C=C\C(=O)OC[C@@]2(C)[C@@H]3CC[C@]4(C)[C@H](CC=C5[C@@H](O)[C@]6(CCC(C)(C)C6)CC[C@]54C)[C@@]3(C)C[C@@H](O)[C@@H]2O)ccc1O` (relative stereo), the IC50 in test [1], in test [2], in test [3], in test [4] and in test [5] was above 10 µM throughout.

Source of the values: ChEMBL document CHEMBL3102728, “Leonurusoleanolides E-J, minor spirocyclic triterpenoids from Leonurus japonicus fruits” (J Nat Prod, 2014).
